For assay [1], the system named is QG-56. Description: In vitro antitumor activity against QG-56 (human lung cancer) cells. The class given is functional, cell-based. The essentials:
(§1)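 MTT assay of cell growth after 3 days of incubation. IC50 is the dose that inhibits growth of 50% of the cultivated cells, given in ng/mL.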

The target in assay [2] is T1, DNA topoisomerase 1 (Homo sapiens) (UniProt P11387).
T1 sequence (whole entry): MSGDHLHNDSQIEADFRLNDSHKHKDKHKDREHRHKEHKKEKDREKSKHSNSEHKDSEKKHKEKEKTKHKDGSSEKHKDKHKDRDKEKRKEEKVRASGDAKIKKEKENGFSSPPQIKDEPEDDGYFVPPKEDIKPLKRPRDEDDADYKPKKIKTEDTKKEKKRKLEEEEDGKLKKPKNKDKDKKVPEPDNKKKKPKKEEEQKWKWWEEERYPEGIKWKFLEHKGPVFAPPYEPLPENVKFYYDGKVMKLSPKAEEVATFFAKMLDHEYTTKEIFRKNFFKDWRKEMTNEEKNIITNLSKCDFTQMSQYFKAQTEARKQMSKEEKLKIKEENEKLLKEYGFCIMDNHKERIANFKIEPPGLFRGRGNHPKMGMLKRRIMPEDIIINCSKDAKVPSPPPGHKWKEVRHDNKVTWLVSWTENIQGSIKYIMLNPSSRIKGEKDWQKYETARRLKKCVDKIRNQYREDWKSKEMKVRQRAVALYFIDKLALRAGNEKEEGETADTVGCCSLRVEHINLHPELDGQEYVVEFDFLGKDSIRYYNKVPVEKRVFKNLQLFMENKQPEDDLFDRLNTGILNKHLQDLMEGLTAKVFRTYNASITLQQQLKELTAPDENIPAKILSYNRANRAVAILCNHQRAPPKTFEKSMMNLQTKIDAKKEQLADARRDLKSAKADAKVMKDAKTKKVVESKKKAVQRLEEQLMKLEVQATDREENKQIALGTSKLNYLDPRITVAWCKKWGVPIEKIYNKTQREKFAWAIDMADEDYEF
Description: Inhibition of topoisomerase-1 compared to SN-38. An outline of the steps: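 DNA relaxation assay with topoisomerase I. IC50 is the concentration that inhibits 50% of the conversion of supercoiled DNA to its relaxed form. Values are given as the ratio of the test IC50 to the IC50 of SN-38.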

Assay [3] has as its system P388. Description: In vitro antitumor activity against P388 (murine leukemia) cells. The class given is functional, cell-based. Conditions: Mus musculus.
For assay [4], the system named is HOC-21 cell line. Nature of the assay: In vitro antitumor activity against HOC-21 (human ovarian cancer) cells. The assay is classed as functional, cell-based. An outline of the steps:
as §1

SMILES strings stand for the structures. Values after ≈ are worked out from the molar mass of the structure shown.

In the case of `CC[C@@]1(O)C(=O)OCc2c1cc1n(c2=O)Cc2c-1nc1cc(OC)cc3c1c2CCC3`, the results for the IC50 in assay [1], in assay [3] and in assay [4] were 1.32 ng/mL (≈ 0.00315 µM), 1.01 ng/mL (≈ 0.00241 µM) and 17.4 ng/mL (≈ 0.0416 µM), respectively. Also, the Ratio in assay [2] was 0.7.

`CC[C@@]1(O)C(=O)OCc2c1cc1n(c2=O)Cc2c-1nc1ccc(OC)c3c1c2CCN3`: the IC50 (usually the concentration needed to halve the response being measured) in assay [1] stood at 10.6 ng/mL (≈ 0.0253 µM); in assay [3], 10.7 ng/mL (≈ 0.0255 µM); in assay [4], 106 ng/mL (≈ 0.254 µM).

As for `CC[C@@]1(O)C(=O)OCc2c1cc1n(c2=O)Cc2c-1nc1ccc(OC)c3c1c2CCN3C(C)=O`, the IC50 in assay [1] was 29.8 ng/mL (≈ 0.0646 µM); in assay [3] it was over 62.5 ng/mL; in assay [4] it was over 500 ng/mL.

In the case of `CC[C@@]1(O)C(=O)OCc2c1cc1n(c2=O)Cc2c-1nc1cc(F)c(F)c3c1c2CCC3O` (some centres not stated), the IC50 in assay [1] worked out at 2.62 ng/mL (≈ 0.00595 µM); in assay [3], 3.17 ng/mL (≈ 0.0072 µM); in assay [4], 68.9 ng/mL (≈ 0.156 µM). Besides, the Ratio in assay [2] was determined as 1.2.

Take `CC[C@@]1(O)C(=O)OCc2c1cc1n(c2=O)Cc2c-1nc1cccc3c1c2CCS3`: the concentration for half-maximal inhibition (IC50) was 1.71 ng/mL (≈ 0.00421 µM) in assay [1], 3.04 ng/mL (≈ 0.00748 µM) in assay [3] and 33 ng/mL (≈ 0.0812 µM) in assay [4].

For `CC[C@@]1(O)C(=O)OCc2c1cc1n(c2=O)Cc2c-1nc1ccc(N)c3c1c2CCO3`, the IC50 in assay [1] is 0.71 ng/mL (≈ 0.00175 µM); in assay [3], 2.6 ng/mL (≈ 0.00641 µM); in assay [4], 57.7 ng/mL (≈ 0.142 µM). In addition, the Ratio in assay [2] was determined as 1.2.

With `CC[C@@]1(O)C(=O)OCc2c1cc1n(c2=O)Cc2cc3ccccc3nc2-1`, the Ratio in assay [2] is 0.39.

As to `CC[C@@]1(O)C(=O)OCc2c1cc1n(c2=O)Cc2c-1nc1cc(F)cc3c1c2CCC3`, the results for the concentration for half-maximal inhibition (IC50) in assay [1], in assay [3] and in assay [4] were 0.16 ng/mL (≈ 0.000394 µM), 0.26 ng/mL (≈ 0.00064 µM) and 3.39 ng/mL (≈ 0.00834 µM), respectively. Also, the Ratio in assay [2] was found to be 0.24.

Turning to `CC[C@@]1(O)C(=O)OCc2c1cc1n(c2=O)Cc2c-1nc1cc(F)c(F)c3c1c2CCC3`, the figures for the IC50 in assay [1], in assay [3] and in assay [4] were 0.38 ng/mL (≈ 0.000895 µM), 0.48 ng/mL (≈ 0.00113 µM) and 10.9 ng/mL (≈ 0.0257 µM), respectively. Moreover, the Ratio in assay [2] was 0.7.

Turning to `CCc1c2c(nc3ccc(O)cc13)-c1cc3c(c(=O)n1C2)COC(=O)[C@]3(O)CC` [7-ETHYL-10-HYDROXYCAMPTOTHECIN], the IC50 was found to be 0.9 ng/mL (≈ 0.00229 µM) in assay [1], 1.44 ng/mL (≈ 0.00367 µM) in assay [3] and 41.2 ng/mL (≈ 0.105 µM) in assay [4]. In assay [2], the Ratio worked out at 1.

With `CC[C@@]1(O)C(=O)OCc2c1cc1n(c2=O)Cc2c-1nc1ccc(C#N)c3c1c2CCC3`, the IC50 in assay [1] is 4.21 ng/mL (≈ 0.0102 µM); in assay [3] it was 8.14 ng/mL (≈ 0.0197 µM); in assay [4] it was 73.5 ng/mL (≈ 0.178 µM). Further, in assay [2], the Ratio was 3.9.

With `CC[C@@]1(O)C(=O)OCc2c1cc1n(c2=O)Cc2c-1nc1ccc(O)c3c1c2CCS3`, the IC50 was found to be 3.68 ng/mL (≈ 0.00871 µM) in assay [1], 8.63 ng/mL (≈ 0.0204 µM) in assay [3] and 153 ng/mL (≈ 0.361 µM) in assay [4]. Besides, the Ratio in assay [2] came to 1.6.

Regarding `CC[C@@]1(O)C(=O)OCc2c1cc1n(c2=O)Cc2c-1nc1cccc3c1c2CCC3`, the 50% inhibitory concentration (IC50) in assay [1] came out at 1.63 ng/mL (≈ 0.0042 µM); in assay [3] it was 5.23 ng/mL (≈ 0.0135 µM); in assay [4], 92.9 ng/mL (≈ 0.239 µM). For the same molecule, the Ratio in assay [2] worked out at 4.

Turning to `CC[C@@]1(O)C(=O)OCc2c1cc1n(c2=O)Cc2c-1nc1cc(N)c(O)c3c1c2CCC3`, the IC50 in assay [1] is 11.6 ng/mL (≈ 0.0277 µM); in assay [3], over 62.5 ng/mL; in assay [4] it was over 500 ng/mL. Besides, the Ratio in assay [2] turned out to be 2.6.

As to `CC[C@@]1(O)C(=O)OCc2c1cc1n(c2=O)Cc2c-1nc1ccc(OC)c3c1c2CCS3`, the figures for the IC50 in assay [1], in assay [3] and in assay [4] were 3.27 ng/mL (≈ 0.00749 µM), 6.49 ng/mL (≈ 0.0149 µM) and 80.2 ng/mL (≈ 0.184 µM), respectively.

For `CC[C@@]1(O)C(=O)OCc2c1cc1n(c2=O)Cc2c-1nc1cc(Cl)cc3c1c2CCC3`, the values for the IC50 in assay [1], in assay [3] and in assay [4] were 0.53 ng/mL (≈ 0.00125 µM), 0.73 ng/mL (≈ 0.00173 µM) and 14 ng/mL (≈ 0.0331 µM), respectively. Also, the Ratio in assay [2] is 0.23.

In the case of `CC[C@@]1(O)C(=O)OCc2c1cc1n(c2=O)Cc2c-1nc1ccc(O)c3c1c2CCC3`, the Ratio in assay [2] is 0.47.

With `CC[C@@]1(O)C(=O)OCc2c1cc1n(c2=O)Cc2c-1nc1ccc(N)c3c1c2CCC3`, the IC50 in assay [1] was 1.38 ng/mL (≈ 0.00342 µM); in assay [4], 35.9 ng/mL (≈ 0.089 µM). Also, the Ratio in assay [2] came to 1.4.

Turning to `CC[C@@]1(O)C(=O)OCc2c1cc1n(c2=O)Cc2c-1nc1ccc(N)c3c1c2CCS3`, the figures for the IC50 in assay [1], in assay [3] and in assay [4] were 0.4 ng/mL (≈ 0.000949 µM), 1.08 ng/mL (≈ 0.00256 µM) and 8.37 ng/mL (≈ 0.0199 µM), respectively. Also, the Ratio in assay [2] was found to be 0.9.

For `CC[C@@]1(O)C(=O)OCc2c1cc1n(c2=O)Cc2c-1nc1cc(O)cc3c1c2CCC3`, the IC50 in assay [1] amounted to 4.7 ng/mL (≈ 0.0116 µM); in assay [3] it was 0.99 ng/mL (≈ 0.00245 µM); in assay [4] it was 20.6 ng/mL (≈ 0.0509 µM). Further, the Ratio in assay [2] was 0.17.

Regarding `CC[C@@]1(O)C(=O)OCc2c1cc1n(c2=O)Cc2c-1nc1cc(C)cc3c1c2CCC3`, the IC50 was 10.3 ng/mL (≈ 0.0256 µM) in assay [1], 5.05 ng/mL (≈ 0.0125 µM) in assay [3] and 101 ng/mL (≈ 0.251 µM) in assay [4]. For the same molecule, the Ratio in assay [2] amounted to 3.6.

In the case of `CC[C@@]1(O)C(=O)OCc2c1cc1n(c2=O)Cc2c-1nc1cc(F)c(C)c3c1c2CCC3`, the IC50 in assay [1] came out at 0.17 ng/mL (≈ 0.000404 µM); in assay [3] it was 0.22 ng/mL (≈ 0.000523 µM); in assay [4], 2.06 ng/mL (≈ 0.0049 µM). The Ratio in assay [2] amounted to 0.51.

Source of the values: ChEMBL document CHEMBL1131261, “Synthesis and antitumor activity of ring A- and F-modified hexacyclic camptothecin analogues” (J Med Chem, 1998).
